This passage reports Activity, Activity in animals and Toxicity results from ChEMBL document CHEMBL1132994, “Synthesis and anticonvulsant and neurotoxic properties of substituted N-phenyl derivatives of the phthalimide pharmacophore” (J Med Chem, 2000).

Calls of active or inactive are those of the source. No cut-off for these calls is given here.

The subject of data set [1] is Mus musculus. Nature of the data set: Neurotoxicity determined by rotarod test after intraperitoneal administration at a concentration of 300 mg/kg after 4 hours; Inactive. Type of data set: functional, organism-based. The arrangement: dose 300 mg/kg. In general terms: Falling from the rotarod earlier than controls is read as motor impairment.
Data set [2] has as its system Mus musculus. Nature of the data set: Neurotoxicity by rotarod test after ip administration at a concentration of 300 mg/kg after 30 minutes; Active. Type of data set: functional, organism-based. The arrangement: dose 300 mg/kg.
The test system of data set [3] is Mus musculus. The data set is described as follows: Anticonvulsant activity in mice through seizures induced by subcutaneous pentylenetetrazole (scPTZ) tests after ip administration at a concentration of 300 mg/kg after 4 hours; Inactive. Type of data set: functional, organism-based. The arrangement: dose 300 mg/kg.
For data set [4], the system named is Mus musculus. Nature of the data set: Anticonvulsant activity in mice through seizures induced by maximal electroshock (MES) tests after ip administration at a concentration of 100 mg/kg after 30 min; Active. Type of data set: functional, organism-based. The arrangement: dose 100 mg/kg.
For data set [5], the system named is Mus musculus. Nature of the data set: Anticonvulsant activity in mice through seizures induced by maximal electroshock (MES) tests after ip administration at a concentration of 300 mg/kg after 4 hours; Inactive. Type of data set: functional, organism-based. The arrangement: dose 300 mg/kg. In general terms: In the maximal electroshock model the usual endpoint is tonic extension of the hind limbs.

The subject of data set [6] is Mus musculus. The data set is described as follows: Anticonvulsant activity in mice through seizures induced by subcutaneous pentylenetetrazole (scPTZ) test after ip administration at a concentration of 300 mg/kg after 30 min; Inactive. On the set-up: dose 300 mg/kg. Type of data set: functional, organism-based.
Data set [7] deals with Rattus norvegicus. Nature of the data set: Anticonvulsant activity was measured in rats through seizures induced by maximal electroshock (MES) tests by oral administration of drug after 4 hours. Type of data set: functional. In outline:
(§1)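 Rats given a single oral dose of 30 or 50 mg/kg, depending on compound; MES protection scored at 15, 30, 60, 120 and 240 min. Activity graded by fraction of animals protected (0-25%, 25-50%, 50-75%, 75-100%); neurotoxicity monitored at the same time points.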

For data set [8], the system named is Rattus norvegicus. Nature of the data set: Anticonvulsant activity was measured in rats through seizures induced by maximal electroshock (MES) tests by oral administration of drug at a concentration of 30 mg/kg after 2 hours. Type of data set: functional. In outline:
as §1

Data set [9] concerns Rattus norvegicus. The data set is described as follows: Anticonvulsant activity in rats through seizures induced by maximal electroshock (MES) tests by oral administration of drug at a concentration of 30 mg/kg after 15 minutes; No activity. Type of data set: functional, organism-based. The arrangement: dose 30 mg/kg. In outline:
as §1

Data set [10] concerns Rattus norvegicus. Nature of the data set: Anticonvulsant activity in rats through seizures induced by maximal electroshock (MES) tests by oral administration of drug at a concentration of 30 mg/kg after 30 minutes. Type of data set: functional. In outline: as §1
The subject of data set [11] is Rattus norvegicus. Nature of the data set: Anticonvulsant activity in rats through seizures induced by maximal electroshock (MES) tests after oral administration at a concentration of 30 mg/kg after 1 hour. Type of data set: functional. The method in brief:
as §1

Data set [12] concerns Rattus norvegicus. The data set is described as follows: (§2) Toxicity screening in rats dosed orally with the compound; No toxicity. Type of data set: functional, organism-based. The method in brief:
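Rats given a single oral dose of 30 or 50 mg/kg, depending on compound. Minimal neurotoxicity was scored at 15, 30, 60, 120 and 240 min after dosing, alongside the MES test. Scores are graded by the percentage of animals affected.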

Data set [13] has as its system Mus musculus. Nature of the data set: Anticonvulsant activity in mice through seizures induced by maximal electroshock (MES) tests after ip administration at a concentration of 100 mg/kg after 30 min; Inactive. Type of data set: functional, organism-based. On the set-up: dose 100 mg/kg.
For data set [14], the system named is Mus musculus. Nature of the data set: Anticonvulsant activity in mice through seizures induced by maximal electroshock (MES) tests after ip administration at a concentration of 300 mg/kg after 4 hour; Active. Type of data set: functional, organism-based. The arrangement: dose 300 mg/kg.
The test system of data set [15] is Mus musculus. Nature of the data set: Anticonvulsant activity in mice through seizures induced by sc pentylenetetrazole (intraperitoneal administration at a concentration of 300 mg/kg after 30 min; Inactive. On the set-up: dose 300 mg/kg. Type of data set: functional, organism-based.
The test system of data set [16] is Mus musculus. Nature of the data set: Neurotoxicity by rotarod test after intraperitoneal administration at a concentration of 300 mg/kg after 30 minutes; Inactive. Type of data set: functional, organism-based. The arrangement: dose 300 mg/kg.
For data set [17], the system named is Mus musculus. Nature of the data set: Anticonvulsant activity in mice through seizures induced by maximal electroshock (MES) tests after ipb administration at a concentration of 300 mg/kg after 4 hours.; Inactive. Type of data set: functional, organism-based. The arrangement: dose 300 mg/kg.
Data set [18] deals with Mus musculus. The data set is described as follows: Anticonvulsant activity in mice through seizures induced by sc pentylenetetrazole (intraperitoneal administration at a concentration of 300 mg/kg after 4 hours; Inactive. Type of data set: functional, organism-based. The arrangement: dose 300 mg/kg.
Data set [19] relates to Mus musculus. Nature of the data set: Anticonvulsant activity in mice through seizures induced by subcutaneous pentylenetetrazole (scPTZ) tests after ip administration at a concentration of 300 mg/kg after 30 min; Inactive. Type of data set: functional, organism-based. The arrangement: dose 300 mg/kg.
Data set [20] deals with Mus musculus. Nature of the data set: Anticonvulsant activity in mice through seizures induced by maximal electroshock (MES) tests after ip administration at a concentration of 100 mg/kg after 30 min; active. Type of data set: functional, organism-based. The arrangement: dose 100 mg/kg.
Data set [21] has as its system Mus musculus. Nature of the data set: Anticonvulsant activity in mice through seizures induced by scpentylenetetrazol (intraperitoneal administration at a concentration of 300 mg/kg after 4 hours; Inactive. Type of data set: functional, organism-based. On the set-up: dose 300 mg/kg.
Data set [22] deals with Rattus norvegicus. Nature of the data set: Anticonvulsant activity was measured in rats through seizures induced by maximal electroshock (MES) tests by oral administration of drug after 2 hours. Type of data set: functional. In outline: as §1
The subject of data set [23] is Rattus norvegicus. Nature of the data set: Anticonvulsant activity was measured in rats through seizures induced by maximal electroshock (MES) tests by oral administration of drug after 30 minutes. Type of data set: functional. In outline: as §1
The test system of data set [24] is Rattus norvegicus. The description is as §2. Type of data set: organism-based. Particulars: in vivo, po.
In data set [25] the test system is Rattus norvegicus. The data set is described as follows: Anticonvulsant activity was measured in rats through seizures induced by maximal electroshock (MES) tests by oral administration of drug after 15 minutes. Type of data set: functional. In outline: as §1
Data set [26] relates to Mus musculus. The data set is described as follows: Neurotoxicity by rotarod test after intraperitoneal administration at a concentration of 300 mg/kg after 4 hours.; Inactive. Type of data set: functional, organism-based. The arrangement: dose 300 mg/kg.
For data set [27], the system named is Mus musculus. The data set is described as follows: Neurotoxicity by rotarod test after intraperitoneal administration at a concentration of 300 mg/kg after 30 minutes.; active. Type of data set: functional, organism-based. The arrangement: dose 300 mg/kg.
Data set [28] deals with Mus musculus. The data set is described as follows: Anticonvulsant activity in mice through seizures induced by maximal electroshock (MES) tests after intraperitoneal administration at a concentration of 300 mg/kg after 4 hours; Inactive. Type of data set: functional, organism-based. The arrangement: dose 300 mg/kg.

As for `Nc1ccc(N2C(=O)c3ccccc3C2=O)cc1`, the result with Mus musculus [1], in the data set on Mus musculus [3], in the data set on Mus musculus [5] and in the data set on Mus musculus [6] was inactive. Besides, the outcome with Mus musculus [2] and in the data set with Mus musculus [4] was Active. Also, the Activity in animals in the data set on Rattus norvegicus [7] was 25%; in the data set with Rattus norvegicus [8] it was 50%; with Rattus norvegicus [9], “No activity”; in the data set with Rattus norvegicus [10], 25%; in the data set on Rattus norvegicus [11] it was 75%. Further, the Toxicity result in the data set with Rattus norvegicus [12] is “Not toxic”.

With `Cc1cccc([N+](=O)[O-])c1N1C(=O)c2ccccc2C1=O`, the result in the data set on Mus musculus [1], in the data set with Mus musculus [3], in the data set on Mus musculus [13], with Mus musculus [15] and in the data set with Mus musculus [16] was inactive. Also, in the data set on Mus musculus [14], the outcome was Active.

On to `O=C1c2ccccc2C(=O)N1c1ccc([N+](=O)[O-])cc1Cl`, for which the outcome in the data set with Mus musculus [1], with Mus musculus [13], in the data set on Mus musculus [17], with Mus musculus [18], in the data set on Mus musculus [16] and with Mus musculus [19] was inactive.

On to `Cc1cccc(C)c1N1C(=O)c2ccccc2C1=O`, for which the result in the data set on Mus musculus [1], with Mus musculus [5], in the data set on Mus musculus [15], in the data set with Mus musculus [16] and in the data set on Mus musculus [21] was inactive. The result with Mus musculus [20] was Active. In addition, the Activity in animals in the data set on Rattus norvegicus [7] is recorded as 50%; in the data set on Rattus norvegicus [22], 25%; in the data set on Rattus norvegicus [23], 50%; in the data set on Rattus norvegicus [25], 50%. Moreover, the Toxicity result in the data set on Rattus norvegicus [24] is on record as “No toxicity”.

For the compound `COC(=O)c1ccccc1N1C(=O)c2ccccc2C1=O`, the result with Mus musculus [26], with Mus musculus [5], in the data set with Mus musculus [15] and with Mus musculus [18] was inactive. Moreover, the outcome in the data set with Mus musculus [27] was Active.

On to `COc1ccc(N2C(=O)c3ccccc3C2=O)c(OC)c1`, for which the outcome in the data set on Mus musculus [1], with Mus musculus [28], in the data set on Mus musculus [13], with Mus musculus [15], in the data set with Mus musculus [18] and with Mus musculus [16] was inactive.
